Measurements gathered from unrelated publications.
Each line is one published result; the experiments were not run side by side.
Cell line: Vero
Read-out: cell growth or viability

SMILES	assay	conditions	CC50
N#Cc1c(-c2ccc(Cl)cc2)nc2n(c1=O)NC(c1ccccc1O)N2C(Cc1c[nH]c2ccccc12)C(=O)O (stereo not drawn)	MTT	72 h	250 µg/mL
Cc1cn([C@H]2C[C@H](N=[N+]=[N-])[C@@H](CO)O2)c(=O)[nH]c1=O			51 µM
COC(=O)N[C@H](C(=O)N1C[C@@H](N=[N+]=[N-])C[C@H]1c1nc(Br)c(-c2ccc(-c3ccc(-c4[nH]c([C@@H]5C[C@H](N=[N+]=[N-])CN5C(=O)[C@@H](NC(=O)OC)C(C)C)nc4Br)cc3)cc2)[nH]1)C(C)C			> 100 µM
C[C@@H]1[C@H](O)[C@@H](C)/C=C/C=C/C=C/C=C/C=C/C=C/C=C/[C@H](O[C@@H]2O[C@H](C)[C@@H](O)[C@H](N)[C@@H]2O)C[C@@H]2O[C@](O)(C[C@@H](O)C[C@@H](O)[C@H](O)CC[C@@H](O)C[C@@H](O)CC(=O)O[C@H]1C)C[C@H](O)[C@H]2C(=O)O			7.7 µM
Cc1cccc(NCc2ccc(Oc3ccccn3)cc2)c1	MTT	72 h	> 300 µM
CC(=O)C1=C(C)N2NC(C)(c3ccccc3O)N(C(Cc3c[nH]c4ccccc34)C(=O)O)C2=NC1c1ccc(Cl)cc1 (stereo not drawn)	MTT	72 h	500 µg/mL
O=C(Nc1ccc([N+](=O)[O-])cc1F)c1cc(Cl)ccc1O	MTT	72 h	5 µg/mL
CC1(c2ccccc2O)Nn2c(nc(-c3ccc(Cl)cc3)c(C#N)c2=O)N1C(Cc1c[nH]c2ccccc12)C(=O)O (stereo not drawn)	MTT	72 h	500 µg/mL
c1ccc(NCc2ccc(Oc3ccccn3)cc2)cc1	MTT	72 h	> 300 µM
CN(C)N1C(=O)c2ccccc2C1CB1OC(C)(C)C(C)(C)O1 (stereo not drawn)			204 µM
O=C(Nc1ccc(Br)cc1)c1cc(Cl)ccc1O	MTT	72 h	10 µg/mL
Clc1ccc(NCc2ccc(Oc3ccccn3)cc2)cc1	MTT	72 h	> 300 µM
CC(=O)C1=C(C)N2NC(c3ccccc3O)N(C(Cc3c[nH]c4ccccc34)C(=O)O)C2=NC1c1ccc(Cl)cc1 (stereo not drawn)	MTT	72 h	250 µg/mL
C[C@H]1COc2c(N3CCN(C)CC3)c(F)cc3c(=O)c(C(=O)O)cn1c23	MTT	72 h	> 100 µg/mL
O=C1C(O)=C([C@H]2CC[C@H](c3ccc(Cl)cc3)CC2)C(=O)c2ccccc21			9.5 µM
Clc1ccccc1NCc1ccc(Oc2ccccn2)cc1	MTT	72 h	> 300 µM
CC(C)(CO)C(=O)SCCOP(=O)(NCc1ccccc1)OC[C@H]1O[C@@H](n2cnc3c(=O)[nH]c(N)nc32)[C@](C)(O)[C@@H]1O (mixture of isomers)			> 100 µM
COc1cccc(NCc2ccc(Oc3ccccn3)cc2)c1	MTT	72 h	> 300 µM
O=C(Nc1ccc(Br)c(C(F)(F)F)c1)c1cc(Cl)ccc1O	MTT	72 h	5 µg/mL
Brc1ccc(NCc2ccc(Oc3ccccn3)cc2)cc1	MTT	72 h	> 300 µM
O=C(Nc1cccc(C(F)(F)F)c1)c1cc(Cl)ccc1O	MTT	72 h	< 5 µg/mL
